Measurements as given in ChEMBL document CHEMBL3588789, “Synthesis and Pharmacokinetic Evaluation of Siderophore Biosynthesis Inhibitors for Mycobacterium tuberculosis” (J Med Chem, 2015).

Tests used:
[1] = AUC (0 to infinity) in Sprague-Dawley rat at 2.5 mg/kg, iv by LC-MS/MS method; assay type: ADME, organism-based; set-up: dose 2.5 mg/kg, route intravenous, time infinity; details: in vivo
Method in brief: (§1)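 Female Sprague-Dawley rats (250–274 g) with dual jugular/femoral vein catheters, 3 per compound, given a single 2.5 mg/kg bolus into the jugular catheter over 5 s, 3 days after oral dosing. Vehicle was 0.05% sodium carboxymethylcellulose or 25% hydroxypropyl-β-cyclodextrin in water. Femoral blood sampled at 0–480 min into K2EDTA. Plasma analysed by LC–MS/MS with an internal standard. Non-compartmental analysis.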

[2] = test system: Caco-2; assay: (§2) Apparent permeability from basolateral to apical side in human Caco2 cells after 30 to 120 mins by HPLC method; assay type: ADME, cell-based
Method in brief: (§3)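 Caco-2 cells (passage 50–70) grown 21 days on Transwell inserts, used only where TEER >300. Apical buffer pH 6.0, basolateral pH 7.4, 60 min preincubation. Compound dosed from a 20 mM DMSO stock with lucifer yellow on the donor side. Samples analysed by HPLC. Papp = (dQ/dt)/(A·C0) from cumulative sampling. Efflux ratio from B–A and A–B values.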

[3] = Clearance in Sprague-Dawley rat at 2.5 mg/kg, iv by LC-MS/MS method; assay type: ADME, organism-based; details: in vivo; method in brief: as §1
[4] = test system: HepG2; assay: Cytotoxicity against human HepG2 cells assessed as reduction in cell viability incubated for 48 hrs by MTT assay; assay type: cell-based; details: hepg2, 48 h
Method in brief: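 HepG2 cells (2.5–5.0 × 10^4 per well) in EMEM with 10% FBS, in triplicate. Final compound concentrations 1–200 μM diluted from 20 mM DMSO stocks. Controls were 1% DMSO and 1% Triton X-100. Incubated 48 h at 37 °C under 5% CO2.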

[5] = (§4) AUC (0 to infinity) in Sprague-Dawley rat at 25 mg/kg, po by LC-MS/MS method; assay type: ADME, organism-based; set-up: dose 25 mg/kg, time infinity, route oral; details: Sprague-Dawley, in vivo
[6] = test system: Caco-2; assay: (§5) Efflux ratio in human Caco2 cells after 30 to 120 mins by HPLC method; assay type: ADME, cell-based; method in brief: as §3
[7] = Terminal half life in Sprague-Dawley rat at 2.5 mg/kg, iv by LC-MS/MS method; assay type: ADME, organism-based; details: in vivo, read-out: beta t1/2
[8] = test system: Caco-2; assay: (§6) Apparent permeability from apical to basolateral side in human Caco2 cells after 30 to 120 mins by HPLC method; assay type: ADME, cell-based; method in brief: as §3
[9] = Ratio of MIC for antimicrobial activity against Mycobacterium tuberculosis H37Rv to KI)app) for inhibition of Mycobacterium tuberculosis MbtA expressed in Escherichia coli
[10] = (§7) Cmax in Sprague-Dawley rat at 25 mg/kg, po by LC-MS/MS method; assay type: ADME, organism-based; set-up: dose 25 mg/kg, route oral; details: Sprague-Dawley, in vivo
Method in brief: (§8)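 Female Sprague-Dawley rats (250–274 g), catheterised, 3 per compound, dosed by oral gavage at 25 mg/kg from a 10 mg/mL solution. Femoral-vein blood taken at 0, 15, 30, 45, 60, 120, 240 and 480 min into K2EDTA. Plasma protein-precipitated with an internal standard and quantified by LC–MS/MS against standards in rat plasma. Parameters by non-compartmental analysis.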

[11] = test system: Rattus norvegicus; assay: Oral bioavailability in Sprague-Dawley rat at 25 mg/kg by LC-MS/MS method; assay type: ADME, organism-based; details: in vivo
Method in brief: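 Crossover in the same 3 female Sprague-Dawley rats: 25 mg/kg by oral gavage, then after a 3-day washout 2.5 mg/kg iv bolus. Serial femoral plasma quantified by LC–MS/MS. AUCs by non-compartmental analysis. Absolute bioavailability calculated individually for each rat from its oral and iv data.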

[12] = Inhibition of Mycobacterium tuberculosis MbtA expressed in Escherichia coli using [32P]PPi, ATP and salicylic acid incubated for 20 mins by liquid scintillation counting method; details: read-out: Ki(app)
[13] = test system: Mycobacterium tuberculosis; assay: Antimicrobial activity against Mycobacterium tuberculosis H37Rv grown in GAS medium without ferric ammonium citrate at pH 6.6 incubated for 10 to 14 days by broth microdilution method; assay type: functional
[14] = as §2; assay type: ADME, cell-based; details: caco-2; method in brief: as §3
[15] = test system: Rattus norvegicus; assay: as §4; assay type: ADME, organism-based; set-up: dose 25 mg/kg, time infinity, route oral; details: in vivo, BLD = below limit of detection
[16] = as §5; assay type: ADME, cell-based; details: caco-2; method in brief: as §3
[17] = as §6; assay type: ADME, cell-based; details: caco-2; method in brief: as §3
[18] = test system: Rattus norvegicus; assay: as §7; assay type: ADME, organism-based; set-up: dose 25 mg/kg, route oral; details: in vivo, BLD = below limit of detection; method in brief: as §8
[19] = test system: Plasma; assay: Drug metabolism in Sprague-Dawley rat plasma assessed as 2',3'-O-Di-acetyl-5'-O-[N-(2-hydroxybenzoyl)sulfamoyl]-adenosine formation at 10 uM; assay type: ADME, cell-free
[20] = test system: Plasma; assay: Drug metabolism in Sprague-Dawley rat plasma assessed as 5'-O-[N-(Salicyl)sulfamoyl]adenosine formation at 10 uM; assay type: ADME, cell-free
[21] = AUC in BALB/c mouse; assay type: ADME, organism-based; details: in vivo
[22] = Stability in pH 1 buffer solutions assessed as compound degradation after 24 hrs at 37 degC; assay type: physicochemical; details: read-out: Drug degradation
Method in brief: (§9)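 Compound held at pH 1 or pH 12 for 24 h at 37 °C, with degradation measured.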

[23] = Cmax in BALB/c mouse; assay type: ADME, organism-based; details: in vivo
[24] = Solubility in water; assay type: physicochemical; details: buffer
[25] = test system: Liver; assay: Half life in mouse liver microsomes at 1 uM in presence of NADPH by LC-MS/MS method; assay type: ADME
Method in brief: (§10)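 Liver microsomes (rat, mouse or pooled human, 0.5 mg/mL) in 100 mM potassium phosphate pH 7.4 with 10 mM MgCl2 and 1.0 μM compound. Preincubated, then NADPH added (water for control). Incubated 60 min at 37 °C. Acetonitrile quench, centrifugation, supernatant analysed by LC–MS/MS.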

[26] = test system: Liver microsome; assay: Half life in human liver microsomes at 1 uM in presence of NADPH by LC-MS/MS method; assay type: ADME; method in brief: as §10
[27] = test system: Liver microsome; assay: Half life in rat liver microsomes at 1 uM in presence of NADPH by LC-MS/MS method; assay type: ADME; method in brief: as §10
[28] = Stability in pH 12 buffer solutions assessed as compound degradation after 24 hrs at 37 degC; assay type: physicochemical; details: read-out: Drug degradation; method in brief: as §9
[29] = Ratio of Cmax in Sprague-Dawley rat at 25 mg/kg, po to MIC for antimicrobial activity against Mycobacterium tuberculosis H37Rv; assay type: ADME, organism-based; details: in vivo
Method in brief: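 Female Sprague-Dawley rats (250–274 g, catheterised; 3 per compound) got a 25 mg/kg gavage dose from a 10 mg/mL solution. Plasma drawn 0–480 min was read by LC–MS/MS, and Cmax was taken by non-compartmental analysis. […] Cmax was divided by MIC.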

| SMILES | AUC(0-inf) [1] | Papp [2] | clearance [3] | CC50 [4] | AUC(0-inf) [5] | half-life [7] | Papp [8] | Ratio [9] | Cmax [10] | F [11] | Ki [12] | MIC [13] | other results |
| --- | --- | --- | --- | --- | --- | --- | --- | --- | --- | --- | --- | --- | --- |
| CCN(CC)CC.Nc1ncnc2c1ncn2[C@@H]1O[C@H](CNS(=O)(=O)NC(=O)c2ccccc2O)[C@@H](O)[C@H]1F | 17400 ng·h/mL | 1.34 ×10⁻⁶ cm/s | 2.5 mL/min/kg | > 200000 nM | 3130 ng·h/mL | 32.5 min | 4.2 ×10⁻⁶ cm/s | 112 | 460 ng/mL | 1.8% | 1.7 nM | 0.19 µM | Ratio [6]: 0.32 |
| CC(=O)O[C@@H]1[C@H](OC(C)=O)[C@@H](COS(=O)(=O)NC(=O)c2ccccc2O)O[C@H]1n1cnc2c(N)ncnc21.CCN(CC)CC |  |  |  |  |  |  |  |  |  |  |  |  | Papp B→A [14]: 0.97 ×10⁻⁶ cm/s; AUC [15]: BLD; efflux ratio [16]: 1.55; Papp A→B [17]: 0.62 ×10⁻⁶ cm/s; Cmax [18]: BLD |
| CC(=O)Oc1ccccc1C(=O)NS(=O)(=O)OC[C@H]1O[C@@H](n2cnc3c(N)ncnc32)[C@H](OC(C)=O)[C@@H]1OC(C)=O.CCN(CC)CC |  |  |  |  | 48.3 ng·h/mL |  |  |  | 30 ng/mL |  |  |  | Drug metabolism [19]: metabolite_detected; Drug metabolism [20]: metabolite_detected |
| CCN(CC)CC.Nc1ccc(C(=O)NS(=O)(=O)NC[C@H]2O[C@@H](n3cnc4c(N)ncnc43)[C@H](O)[C@@H]2O)c(O)c1 | 1050 ng·h/mL |  | 46.3 mL/min/kg | > 200000 nM | 280 ng·h/mL | 10.6 min |  | 351 | 90 ng/mL | 3.7% | 8.9 nM | 3.12 µM |  |
| CCN(CC)CC.O=C(NS(=O)(=O)NC[C@H]1O[C@@H](n2cnc3c(NC4CC4)ncnc32)[C@H](O)[C@@H]1O)c1ccccc1O | 3480 ng·h/mL |  | 9.6 mL/min/kg |  | 302 ng·h/mL | 15.1 min |  | 65 | 140 ng/mL | 1% | 1.5 nM | 0.098 µM |  |
| CCN(CC)CC.O=C(NS(=O)(=O)NC[C@H]1O[C@@H](n2cnc3c(NC4CC4)nc(-c4ccccc4)nc32)[C@H](O)[C@@H]1O)c1ccccc1O | 3070 ng·h/mL | 1.8 ×10⁻⁶ cm/s | 13.6 mL/min/kg |  | 66.7 ng·h/mL | 15.5 min | 0.52 ×10⁻⁶ cm/s | 8224 | 100 ng/mL | 0.3% | 0.76 nM | 6.25 µM | Ratio [6]: 3.45 |
| CCN(CC)CC.Nc1nc(-c2ccccc2)nc2c1ncn2[C@@H]1O[C@H](CNS(=O)(=O)NC(=O)c2ccccc2O)[C@@H](O)[C@H]1F | 33000 ng·h/mL |  | 1.3 mL/min/kg | > 200000 nM | 2330 ng·h/mL | 121 min |  | 975 | 500 ng/mL | 0.8% | 1.6 nM | 1.56 µM |  |
| CCN(CC)CC.Nc1ncnc2c1ncn2[C@@H]1O[C@H](CNS(=O)(=O)NC(=O)c2ccccc2O)C[C@H]1F | 16000 ng·h/mL |  | 2.6 mL/min/kg |  | 3300 ng·h/mL | 62 min |  | 260 | 560 ng/mL | 2% | 3 nM | 0.78 µM |  |
| CCN(CC)CC.Nc1ncnc2c1ncn2[C@@H]1O[C@H](COS(=O)(=O)NC(=O)c2ccccc2O)[C@@H](O)[C@H]1O | 8650 ng·h/mL | 0.96 ×10⁻⁶ cm/s | 4.9 mL/min/kg | > 200000 nM | 1100 ng·h/mL | 11 min | 1.23 ×10⁻⁶ cm/s |  | 400 ng/mL | 1.3% |  | 0.39 µM | AUC [21]: 977 ng·h/mL; degraded at 24 h [22]: < 5%; Cmax [23]: 1200 ng/mL; solubility [24]: > 50 mg/mL; Ratio [6]: 0.78; t1/2 [25]: > 30 min; t1/2 [26]: > 30 min; t1/2 [27]: > 30 min; degraded at 24 h [28]: < 5% |
| CCN(CC)CC.Nc1ncnc2c1ncn2[C@@H]1O[C@H](CNS(=O)(=O)NC(=O)c2ccccc2O)[C@@H](O)[C@H]1O | 5070 ng·h/mL | 0.86 ×10⁻⁶ cm/s | 8.4 mL/min/kg | > 200000 nM |  | 10.6 min | 1.23 ×10⁻⁶ cm/s | 51 | 700 ng/mL | 3.5% | 3.7 nM | 0.19 µM | Ratio [29]: 7 |
| NNC(=O)c1ccncc1 [ISONIAZID] |  |  |  |  |  |  |  |  | 13500 ng/mL | 65% |  |  |  |
